Experimental data pooled from the literature.
pIC50: −log10 of the molar value.
Cell line: SK-OV-3

The GI50 of `Cc1cc(C)n(C(=S)[S][Au][PH](CCCCCC[PH]([Au][S]C(=S)n2nc(C)cc2C)(c2ccccc2)c2ccccc2)(c2ccccc2)c2ccccc2)n1` is reported as 0.852 µM (cell growth or viability).
`COc1cc(CNC(=O)CCCC/C=C/C(C)C)ccc1O` gave a pIC50 of 4.66 (cell growth or viability; SRB).
With `C[C@]12CC[C@@H]3c4ccc(O)cc4CC[C@H]3[C@@H]1CC[C@@H]2O` the EC90 was 56.8 µM (cell growth or viability; ATP luminescence; 72 h).
The GI50 of `COc1ccc(C(=O)/C=C/c2ccc3ccccc3c2)cc1S(N)(=O)=O` is reported as 4.9 µM (cell growth or viability; SRB; 48 h).
The EC90 of `CC/C(=C(\c1ccccc1)c1ccc(OCCN(C)C)cc1)c1ccccc1` is reported as 17.4 µM (cell growth or viability; ATP luminescence; 72 h).
With `O=C(c1cc(Cc2n[nH]c(=O)c3ccccc23)ccc1F)N1CCN(C(=O)C2CC2)CC1` the pIC50 was 5.12 (colony formation).
For `COc1ccc(-c2ccc(-c3ccc(C(=N)N)nc3)s2)cc1Cl`, the GI50 was 1.75 µM (cell growth or viability; SRB).
`COc1ccc(C(=O)/C=C/c2ccc(Cl)c(Cl)c2)cc1S(N)(=O)=O` has a GI50 of 5.5 µM (cell growth or viability; SRB; 48 h).
The pIC50 of `COc1cc(Nc2nccc(-c3cnn4nc(OC)ccc34)n2)cc(C(F)(F)F)c1` is reported as 6.80 (cell growth or viability; ATP luminescence).
For `COc1ccc(C(=O)/C=C/c2ccccc2Br)cc1S(N)(=O)=O`, the inhibition was 30% (cell growth or viability; SRB; 10 µM).
For `O=c1[nH]cc(F)c(=O)[nH]1`, the pIC50 was 4.43 (cell growth or viability; MTT; 48 h).
The GI50 of `C#C[C@@]1(O)[C@@H](CO)O[C@@H](n2cc(Cl)c3c(N)ncnc32)[C@@H]1O` is reported as 0.119 µM (cell growth or viability; SRB).
The pIC50 of `Cn1ncnc1[C@H]1c2n[nH]c(=O)c3cc(F)cc(c23)N[C@@H]1c1ccc(F)cc1` is reported as 7.63 (colony formation).
The inhibition of `O=C1Nc2ccccc2C1=NNc1nnc2n1N=C(c1ccccc1)CS2` is reported as 11% (cell growth or viability; SRB; 10 µM).
With `COc1ccc(C(=O)/C=C/c2cccnc2)cc1S(N)(=O)=O` the GI50 was 16.6 µM (cell growth or viability; SRB; 48 h).
With `COc1cccc(Oc2ccccc2NC(=O)CNC(=O)c2cccc3ccccc23)c1` the GI50 was 0.49 µM (cell growth or viability; SRB; 48 h).
The pIC50 of `COc1cc(CNC(=O)CCCC/C=C/C(C)C)ccc1OCc1cn(-c2ccc(C#N)cc2)nn1` is reported as 4.49 (cell growth or viability; SRB).
With `COc1cc(-c2ccc(-c3ccc(C(=N)N)nc3)s2)cc(OC)c1OC` the GI50 was 13.1 µM (cell growth or viability; SRB).
With `COc1ccc(C(=O)/C=C/c2cccc(Cl)c2)cc1S(N)(=O)=O` the GI50 was 6.2 µM (cell growth or viability; SRB; 48 h).
